Series [1] has as its system L1210. Kind of series: Evaluated for growth inhibition against cultured L1210 cells after 48 hour drug exposure in trial 1 at a dose of 1.65*10e-8. The series is classed as functional, Mus musculus.
The subject of series [2] is L1210. Kind of series: Evaluated for growth inhibition against cultured L1210 cells after 48 hour drug exposure in trial 2 at a dose of 1.65*10e-9. The series is classed as functional, Mus musculus.
In series [3] the test system is L1210. Nature of the series: Evaluated for growth inhibition against cultured L1210 cells after 48 hour drug exposure in trial 1 at a dose of 1.65*10e-9. It counts as functional, Mus musculus.
For series [4], the system named is L1210. Kind of series: Evaluated for growth inhibition against cultured L1210 cells after 48 hour drug exposure in trial 2 at a dose of 1.65*10e-8. It counts as functional, Mus musculus.
Series [5] is described as follows: Partition coefficient (logP). It counts as physicochemical. To be noted: octanol/water.
Series [6] concerns L1210. Nature of the series: Evaluated for growth inhibition against cultured L1210 cells after 48 hour drug exposure in trial 2 at a dose of 1.44*10e-8. The series is classed as functional, Mus musculus.
Series [7] relates to L1210. Nature of the series: Evaluated for growth inhibition against cultured L1210 cells after 48 hour drug exposure in trial 1 at a dose of 1.44*10e-9. The series is classed as functional, Mus musculus.
The test system of series [8] is L1210. Nature of the series: Evaluated for growth inhibition against cultured L1210 cells after 48 hour drug exposure in trial 1 at a dose of 1.44*10e-8. The series is classed as functional, Mus musculus.
Series [9] relates to L1210. Nature of the series: Evaluated for growth inhibition against cultured L1210 cells after 48 hour drug exposure in trial 2 at a dose of 1.44*10e-9. The series is classed as functional, Mus musculus.
Series [10] has as its system L1210. Kind of series: Evaluated for growth inhibition against cultured L1210 cells after 48 hour drug exposure in trial 1 at a dose of 1.45*10e-8. It counts as functional, Mus musculus.
The nature of series [11]: Partition coefficient determined using pi values. The series is classed as physicochemical. The conditions noted are these: octanol/water. The gist of the method: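 Calculated log P: the aglycon value was summed with the π value of the glycosyl substituent, using literature −2.84 for O-β-glucosyl and −3.24 for maltosyl.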
The subject of series [12] is L1210. Nature of the series: Evaluated for growth inhibition against cultured L1210 cells after 48 hour drug exposure in trial 2 at a dose of 1.45*10e-9. The series is classed as functional, Mus musculus.
Series [13] relates to L1210. Kind of series: Evaluated for growth inhibition against cultured L1210 cells after 48 hour drug exposure in trial 1 at a dose of 1.45*10e-9. The series is classed as functional, Mus musculus.
Series [14] in a line: Partition coefficient (logP) (HPLC). To be noted: octanol/water. It counts as physicochemical. The gist of the method:
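Relative log P by the reversed-phase LC method of McCall: octadecylsilyl column eluted with acetonitrile–water (1:1). The system was calibrated with a reference compound of known octanol/water log P, and log P values were derived from elution times.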

Series [15] deals with L1210. Nature of the series: Evaluated for growth inhibition against cultured L1210 cells after 48 hour drug exposure in trial 2 at a dose of 1.45*10e-8. The series is classed as functional, Mus musculus.
Series [16] deals with Mus musculus. Kind of series: Evaluated % increase in life span in vivo against P388 Murine leukemia cells in trial 2 at a dose of 50 mg/kg. It counts as functional. The gist of the method: (§1)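 Male CDF1 mice (17-22 g) inoculated ip with 10^6 P388 cells on day 0. Six animals per dose level. Activity is the median increase in life span over untreated controls (% ILS); body weight change of test vs control measured on days 1 and 5.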

Series [17] has as its system Mus musculus. Kind of series: Evaluated % increase in life span in vivo against P388 Murine leukemia cells in trial 1 at a dose of 12.5 mg/kg. The series is classed as functional. In outline: as §1
Series [18] concerns Mus musculus. Kind of series: Evaluated % increase in life span in vivo against P388 Murine leukemia cells in trial 2 at a dose of 25 mg/kg. It counts as functional. In outline: as §1
Series [19] deals with Mus musculus. Nature of the series: Evaluated % increase in life span in vivo against P388 Murine leukemia cells in trial 1 at a dose of 100 mg/kg. It counts as functional. In outline: as §1
Series [20] concerns Mus musculus. Kind of series: Evaluated % increase in life span in vivo against P388 Murine leukemia cells in trial 2 at a dose of 200 mg/kg. It counts as functional. In outline: as §1
The subject of series [21] is Mus musculus. Kind of series: Evaluated % increase in life span in vivo against P388 Murine leukemia cells in trial 1 at a dose of 25 mg/kg. It counts as functional. The gist of the method:
as §1

Series [22] concerns Mus musculus. Kind of series: Evaluated % increase in life span in vivo against P388 Murine leukemia cells in trial 1 at a dose of 200 mg/kg. It counts as functional. The gist of the method:
as §1

Series [23] relates to Mus musculus. Nature of the series: Evaluated % increase in life span in vivo against P388 Murine leukemia cells in trial 2 at a dose of 12.5 mg/kg. It counts as functional. In outline: as §1
Series [24] concerns Mus musculus. Kind of series: Evaluated % increase in life span in vivo against P388 Murine leukemia cells in trial 2 at a dose of 100 mg/kg. It counts as functional. In outline: as §1
The subject of series [25] is Mus musculus. Nature of the series: Evaluated % increase in life span in vivo against P388 Murine leukemia cells in trial 1 at a dose of 50 mg/kg. It counts as functional. The gist of the method: as §1

The structures appear in SMILES notation.

A word on the Inhibition: it is the change of the read-out against control, counted positive when it falls. Lower therefore signals little suppression. The term logP denotes the decadic logarithm of the partition coefficient of the neutral form, usually between octanol and water. Higher therefore signals a more lipophilic compound. Take `Cc1ccc2oc(=O)c3c(O)c4cccc(O)c4c4oc(=O)c1c2c34`: the Inhibition in the series with L1210 [1] amounted to 57%; in the series on L1210 [2] it was 7%; in the series on L1210 [3], 0%; with L1210 [4], 58%. In series [5], this compound yielded a log partition coefficient (logP) of 4.19.
For `Cc1ccc2oc(=O)c3c(O)c4cccc(O[C@H]5O[C@H](C)[C@H](O)[C@H](O)[C@H]5O)c4c4oc(=O)c1c2c34`, the Inhibition in the series with L1210 [6] is 100%; with L1210 [7] it was 71%; in the series with L1210 [8] it was 100%; in the series with L1210 [9], 65%. Moreover, the logP in [5] was determined as 2.07.
Consider `Cc1ccc2oc(=O)c3c(O)c4cccc(O[C@H]5O[C@H](CO)[C@@H](O)[C@H](O)[C@H]5O)c4c4oc(=O)c1c2c34`, for which the Inhibition is given as 100% with L1210 [10], 47% in the series on L1210 [12], 59% in the series with L1210 [13] and 97% in the series with L1210 [15]. Further, the logP in series [11] came to 1.35; in series [14], 1.82.
In general, ILS refers to how much longer treated animals lived than controls. High values mean a large benefit in survival, low ones a small benefit in survival. Consider `CO[C@H]1[C@@H](O)[C@@H](C)O[C@H](O[C@H]2[C@@H](Oc3cccc4c(O)c5c(=O)oc6ccc(C)c7c(=O)oc(c34)c5c67)O[C@H](C)[C@H](O)[C@@H]2O)[C@@H]1O`, for which the ILS at 50 mg/kg is 54% in the series on Mus musculus [16] and 60% in the series on Mus musculus [25]. Besides, the ILS at 12.5 mg/kg amounted to 46% with Mus musculus [17] and 17% in the series with Mus musculus [23]. Moreover, the ILS at 25 mg/kg turned out to be 56% with Mus musculus [18] and 47% in the series with Mus musculus [21]. In addition, the Inhibition with L1210 [10] is given as 100%; in the series with L1210 [12] it was 32%; in the series on L1210 [13], 21%; in the series on L1210 [15], 100%. The results for the ILS at 100 mg/kg with Mus musculus [19] and in the series with Mus musculus [24] were 93% and 45%, respectively. In [5], this compound returned a logP of 1.8. For the same compound, the ILS at 200 mg/kg came out at 58% with Mus musculus [20] and 43% in the series on Mus musculus [22].

The values are drawn from ChEMBL document CHEMBL1121438, “Synthesis and antitumor activity of analogues of the antitumor antibiotic chartreusin” (J Med Chem, 1980).
